{"source": "paper PMC9334479", "about": "(Infectious Diseases and Therapy, 2022)", "key": {"[1]": {"assay": "Total plasma concentration of PMB, PMB1 and PMB2 by HPLC-MS/MS", "type": "in vivo, human", "conditions": "for Cmin (B1)/Cmin (B2): median (IQR)", "procedure,_shortened": "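Critically ill adults received IV PMB sulfate. Plasma was drawn at the sixth or later dose, 10 min after infusion end (Cmax) and just before dosing (Cmin), spun at 3500g, 2–8 °C for 10 min, and stored at −80 °C. Plasma plus polymyxin E internal standard underwent formic acid/acetonitrile extraction. Analysis used C18 gradient LC and positive MRM 402.1→101.15 (PMB1), 397.4→101.15 (PMB2). AKI was graded by RIFLE SCr criteria.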"}, "Free": {"assay": "Free", "type": "in vivo, human", "conditions": "for Free Cmax / Free Cmin: equilibrium dialysis, median (IQR); for Correlation between total and free plasma concentrations: Spearman's rank correlation, Cmax and Cmin, Fig. 2", "procedure,_shortened": "(§1)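 Patient plasma from peak (10 min post-infusion) and trough (pre-dose) draws was dialysed against isotonic phosphate buffer, pH 7.4, across a semipermeable membrane at 37 °C for 5 h. Dialysate and plasma were matrix-matched with blank plasma or buffer, then extracted and quantified by LC–MS/MS as for total levels. fu = Cd/Cp. Total and free levels were compared by Spearman rank correlation.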"}, "plasma protein": {"test_system": "plasma protein", "assay": "Plasma protein binding rate by equilibrium dialysis", "type": "in vitro ADME", "conditions": "human, patient plasma, iv", "procedure,_shortened": "as §1"}, "patients": {"test_system": "patients", "conditions": "cited from earlier work"}, "[2]": {"conditions": "pH 7.4, Protein binding rate, Cmax sample, AKI group N = 25, equilibrium dialysis, phosphate buffer pH 7.4, 37 °C, 5 h, LC-MS/MS, median (IQR)"}, "[3]": {"conditions": "pH 7.4, Protein binding rate, Cmax sample, non-AKI group N = 64, equilibrium dialysis, phosphate buffer pH 7.4, 37 °C, 5 h, LC-MS/MS, median (IQR)"}, "[4]": {"conditions": "pH 7.4, Protein binding rate, Cmin sample, AKI group N = 25, equilibrium dialysis, phosphate buffer pH 7.4, 37 °C, 5 h, LC-MS/MS, median (IQR)"}, "[5]": {"conditions": "pH 7.4, Protein binding rate, Cmin sample, non-AKI group N = 64, equilibrium dialysis, phosphate buffer pH 7.4, 37 °C, 5 h, LC-MS/MS, median (IQR)"}}, "note": "Where a SMILES comes first, the peptide text is derived from it.", "data": [{"compound": "CC[C@H](C)CCCCC(=O)N[C@@H](CCN)C(=O)N[C@H](C(=O)N[C@@H](CCN)C(=O)N[C@H]1CCNC(=O)[C@H]([C@@H](C)O)NC(=O)[C@H](CCN)NC(=O)[C@H](CCN)NC(=O)[C@H](CC(C)C)NC(=O)[C@@H](Cc2ccccc2)NC(=O)[C@H](CCN)NC1=O)[C@@H](C)O", "note": "[PMB1, polymyxin B1] (HELM PEPTIDE1{[CC[C@H](C)CCCCC(=O)[*:2]].[Dab].T.[Dab].[Dab].[Dab].[dF].L.[Dab].[Dab].T}$PEPTIDE1,PEPTIDE1,5:R3-11:R2$$$V2.0)", "values": [{"measurement": "Cmax (B1), RIFLE category Failure (F)", "setting": "[1]; 1 patient with AKI stage Failure, total plasma peak concentration", "result": 6.17}, {"measurement": "Free Cmax", "setting": "Free; AKI group N = 25", "result": "0.19 (0.12–0.26) μg/ml"}, {"measurement": "Free Cmin", "setting": "Free; AKI group N = 25", "result": "0.05 (0.04–0.19) μg/ml"}, {"measurement": "Correlation between total and free plasma concentrations", "setting": "Free", "result": "positively correlated"}, {"measurement": "Free Cmax", "setting": "Free; non-AKI group N = 64", "result": "0.14 (0.11–0.18) μg/ml"}, {"measurement": "Free Cmin", "setting": "Free; non-AKI group N = 64", "result": "0.07 (0.04–0.10) μg/ml"}, {"measurement": "fraction unbound at 5 h", "setting": "plasma protein; pH 7.4", "result": 0.055}, {"measurement": "fraction unbound at 5 h", "setting": "plasma protein; [2]", "result": 0.045}, {"measurement": "fraction unbound at 5 h", "setting": "plasma protein; [3]", "result": 0.042}, {"measurement": "fraction unbound at 5 h", "setting": "plasma protein; [4]", "result": 0.053}, {"measurement": "fraction unbound at 5 h", "setting": "plasma protein; [5]", "result": 0.057}]}, {"compound": "CC(C)CCCCC(=O)N[C@@H](CCN)C(=O)N[C@H](C(=O)N[C@@H](CCN)C(=O)N[C@H]1CCNC(=O)[C@H]([C@@H](C)O)NC(=O)[C@H](CCN)NC(=O)[C@H](CCN)NC(=O)[C@H](CC(C)C)NC(=O)[C@@H](Cc2ccccc2)NC(=O)[C@H](CCN)NC1=O)[C@@H](C)O", "note": "[PMB2, polymyxin B2] (HELM PEPTIDE1{[CC(C)CCCCC(=O)[*:2]].[Dab].T.[Dab].[Dab].[Dab].[dF].L.[Dab].[Dab].T}$PEPTIDE1,PEPTIDE1,5:R3-11:R2$$$V2.0)", "values": [{"measurement": "Free Cmax", "setting": "Free; AKI group N = 25", "result": "0.16 (0.14–0.19) μg/ml"}, {"measurement": "Free Cmin", "setting": "Free; AKI group N = 25", "result": "0.07 (0.06–0.09) μg/ml"}, {"measurement": "Correlation between total and free plasma concentrations", "setting": "Free", "result": "positively correlated"}, {"measurement": "Free Cmax", "setting": "Free; non-AKI group N = 64", "result": "0.14 (0.11–0.18) μg/ml"}, {"measurement": "Free Cmin", "setting": "Free; non-AKI group N = 64", "result": "0.07 (0.05–0.10) μg/ml"}, {"measurement": "fraction unbound at 5 h", "setting": "plasma protein; pH 7.4", "result": 0.215}, {"measurement": "fraction unbound at 5 h", "setting": "plasma protein; [2]", "result": 0.141}, {"measurement": "fraction unbound at 5 h", "setting": "plasma protein; [3]", "result": 0.161}, {"measurement": "fraction unbound at 5 h", "setting": "plasma protein; [4]", "result": 0.194}, {"measurement": "fraction unbound at 5 h", "setting": "plasma protein; [5]", "result": 0.221}]}, {"compound": "CC[C@H](C)CCCCC(=O)N[C@@H](CCN)C(=O)N[C@H](C(=O)N[C@@H](CCN)C(=O)N[C@H]1CCNC(=O)[C@H]([C@@H](C)O)NC(=O)[C@H](CCN)NC(=O)[C@H](CCN)NC(=O)[C@H](CC(C)C)NC(=O)[C@@H](Cc2ccccc2)NC(=O)[C@H](CCN)NC1=O)[C@@H](C)O", "note": "[PMB, polymyxin B] (HELM PEPTIDE1{[CC[C@H](C)CCCCC(=O)[*:2]].[Dab].T.[Dab].[Dab].[Dab].[dF].L.[Dab].[Dab].T}$PEPTIDE1,PEPTIDE1,5:R3-11:R2$$$V2.0)", "values": [{"measurement": "Cmin (B1)/Cmin (B2)", "setting": "[1]; AKI group N = 25", "result": "3.37 (2.85–3.68)"}, {"measurement": "Cmin (B1)/Cmin (B2)", "setting": "[1]; non-AKI group N = 64", "result": "3.27 (2.91–3.65)"}]}, {"compound": "colistin", "values": [{"measurement": "Incidence of AKI", "setting": "patients; colistin given iv as colistimethate sodium", "result": "30–76.1%"}, {"measurement": "Optimal cut-off trough concentration for predicting nephrotoxicity", "setting": "patients; colistin-related nephrotoxicity", "result": 3.33, "unit": "mg/L"}]}]}
